Measured values as given in ChEMBL document CHEMBL3872228, “A new scaffold of topoisomerase I inhibitors: Design, synthesis and biological evaluation” (2016).
Active and inactive are the calls of the source. The calls are words filed in the database; no cut-off is given here.

Columns and labels:
[1] = Growth inhibition of human MSTO-211H cells after 72 hrs by trypan blue assay; type: functional
Method in brief: (§1)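 Medium: HeLa in F-12 [HAM]; H460 and MSTO-211H in RPMI 1640 plus Hepes, pyruvate and glucose. All media contained 10% heat-inactivated FCS and antibiotics; 37°C, 5% CO2. 3–4 × 10^4 cells/well grew 24 h, then test agents were added at various concentrations for 72 h. Viability by trypan blue; GI50 = concentration giving 50% reduction in cell number vs control.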

[2] = Growth inhibition of human H460 cells after 72 hrs by trypan blue assay; type: functional; details: NCI-H460, 72 h; method in brief: as §1
[3] = Growth inhibition of human HeLa cells after 72 hrs by trypan blue assay; type: functional; method in brief: as §1
[4] = molecular target: T1, DNA topoisomerase 1 (Homo sapiens) (UniProt P11387); assay: Inhibition of human recombinant topoisomerase 1 catalytic activity assessed as decrease in relaxation of supercoiled pBR322 DNA at 100 uM after 60 mins by agarose gel electrophoresis
T1 sequence (whole entry): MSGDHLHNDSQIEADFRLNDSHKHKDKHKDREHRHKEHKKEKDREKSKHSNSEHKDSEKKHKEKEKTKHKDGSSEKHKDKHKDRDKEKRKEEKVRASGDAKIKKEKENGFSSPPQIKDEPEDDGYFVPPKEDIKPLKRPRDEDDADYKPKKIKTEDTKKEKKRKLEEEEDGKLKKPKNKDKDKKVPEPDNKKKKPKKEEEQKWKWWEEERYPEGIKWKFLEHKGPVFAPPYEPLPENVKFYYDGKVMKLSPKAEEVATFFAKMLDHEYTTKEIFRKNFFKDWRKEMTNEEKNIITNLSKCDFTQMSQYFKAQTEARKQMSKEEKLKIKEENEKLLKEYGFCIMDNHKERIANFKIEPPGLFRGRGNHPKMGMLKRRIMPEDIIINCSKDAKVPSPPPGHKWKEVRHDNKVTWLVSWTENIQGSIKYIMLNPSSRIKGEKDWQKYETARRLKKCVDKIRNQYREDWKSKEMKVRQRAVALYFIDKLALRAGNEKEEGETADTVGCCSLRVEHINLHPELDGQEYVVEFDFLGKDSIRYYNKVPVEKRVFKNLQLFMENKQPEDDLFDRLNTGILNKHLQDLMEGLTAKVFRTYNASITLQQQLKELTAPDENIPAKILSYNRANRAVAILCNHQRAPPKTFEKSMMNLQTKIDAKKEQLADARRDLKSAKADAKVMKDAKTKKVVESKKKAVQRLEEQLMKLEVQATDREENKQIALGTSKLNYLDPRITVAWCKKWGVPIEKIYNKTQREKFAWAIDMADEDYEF
Method in brief: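 Supercoiled pBR322 plasmid (0.25 µg) with 2U human recombinant topoisomerase I plus test compound, 60 min at 37 °C. Stopped with SDS stop buffer and proteinase K (50 µg/mL), a further 30 min at 37 °C. Run on 1% agarose; post-stained with ethidium bromide 1 µg/mL in TAE and imaged under UV.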

[5] = Binding affinity to DNA (unknown origin) assessed as induction of negative LD signal at 260 nm at 1.2 x 10^-5 M by linear flow dichroism method; details: in the assay text read “380 to 520 nm” for “260 nm”
Method in brief: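 Linear flow dichroism: aqueous DNA solutions at 1.9 × 10^-3 M in ETN buffer (10 mM TRIS, 1 mM EDTA, pH 7.0, 0.01 M NaCl); spectra recorded at 25°C at [drug]/[DNA] ratios of 0 and 0.08.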

[6] = molecular target: T1, DNA topoisomerase 1 (Homo sapiens); assay: Poison activity at human recombinant topoisomerase 1 assessed as enzyme-supercoiled pBR322 DNA cleavable complex at 500 uM after 60 mins by agarose gel electrophoresis
[7] = molecular target: T1, DNA topoisomerase 1 (Homo sapiens); assay: Poison activity at human recombinant topoisomerase 1 assessed as enzyme-supercoiled pBR322 DNA cleavable complex at 25 to 100 uM after 60 mins by agarose gel electrophoresis

inhibition [4] | Activity [5] | SMILES | GI50 [1] [µM] | GI50 [2] [µM] | GI50 [3] [µM] | Activity [6] | Activity [7]
 |  | CC[C@@]1(O)C(=O)OCc2c1cc1n(c2=O)Cc2cc3ccccc3nc2-1 [CAMPTOTHECIN] | 0.0021 | 0.002 | 0.0054 |  | 
 |  | C=CC[C@@]12CCN(C(=O)OC(C)(C)C)[C@@H]1n1c3nc4ccc(O)c(CN(C)C)c4cc3c(=O)c3cccc2c31 | 22.8 | 17.8 | 35.2 |  | 
 |  | C=CC[C@@]12CCN[C@@H]1n1c3nc4ccc(O)cc4cc3c(=O)c3cccc2c31 | 18.7 | > 50 | 19 |  | 
 |  | C=CC[C@@]12CCN[C@@H]1n1c3nc4ccc(O)c(CN(C)C)c4cc3c(=O)c3cccc2c31 | 29.1 | 26.2 | 29.3 |  | 
 |  | C=CC[C@@]12CCN[C@@H]1n1c3nc4ccc(O)cc4cc3c(=O)c3cc(O)cc2c31 | 7 | 4.8 | 15.3 |  | 
 |  | C=CC[C@@]12CCN[C@@H]1n1c3nc4ccccc4cc3c(=O)c3cccc2c31 | 13 | 14.4 | 16.5 |  | 
 |  | C=CC[C@@]12CCN[C@@H]1n1c3nc4ccccc4cc3c(=O)c3cc(OC)cc2c31 | 14.4 | 32.2 | 30.7 |  | 
 |  | C=CC[C@@]12CCN(C(=O)OC(C)(C)C)[C@@H]1n1c3nc4ccc(O)cc4cc3c(=O)c3cccc2c31 | 24.1 | 32.7 | 30.5 |  | 
Active | Active | C=CC[C@@]12CCN[C@@H]1n1c3nc4ccc(OC)cc4cc3c(=O)c3cccc2c31 | 7.8 | 8.9 | 14.8 | Active | 
 |  | C=CC[C@@]12CCN(C)[C@@H]1n1c3nc4ccc(OC)cc4cc3c(=O)c3cc(OC)cc2c31 | 34.2 | 50 | 18.3 |  | 
 |  | CN(C)Cc1c(O)ccc2nc3c(cc12)c(=O)c1cccc2c1n3[C@H]1N(C(=O)OC(C)(C)C)CC[C@@]21CCO | 20 | 16.4 | 13 |  | 
Active | Active | COc1ccc2nc3c(cc2c1)c(=O)c1cccc2c1n3[C@H]1NCC[C@@]21CCO | 1.9 | 0.85 | 1.4 |  | Active
 |  | CC(C)(C)OC(=O)N1CC[C@@]2(CCO)c3cccc4c(=O)c5cc6cc(O)ccc6nc5n(c34)[C@@H]12 | 13.7 | 26.8 | 13 |  | 
 |  | C=CC[C@@]12CCN[C@@H]1n1c3nc4ccc(OC)cc4cc3c(=O)c3cc(OC)cc2c31 | 13.5 | 18.6 | 16.6 |  | 
